According to ChEMBL document CHEMBL4219109, “Design, synthesis and biological evaluation of novel hydroxamic acid based histone deacetylase 6 selective inhibitors bearing phenylpyrazol scaffold as surface recognition motif” (Bioorg Med Chem, 2018):

Key:
[1] = biological target: T1, Protein deacetylase HDAC6 (Homo sapiens, UniProt Q9UBN7); assay: (§1) Inhibition of full length recombinant human N-terminal GST-tagged HDAC6 expressed in baculovirus infected sf9 cells using Boc-Lys-(Ac)-AMC as substrate preincubated for 15 mins followed by substrate addition measured after 60 mins by fluorescence assay
T1 sequence (Q9UBN7 whole entry): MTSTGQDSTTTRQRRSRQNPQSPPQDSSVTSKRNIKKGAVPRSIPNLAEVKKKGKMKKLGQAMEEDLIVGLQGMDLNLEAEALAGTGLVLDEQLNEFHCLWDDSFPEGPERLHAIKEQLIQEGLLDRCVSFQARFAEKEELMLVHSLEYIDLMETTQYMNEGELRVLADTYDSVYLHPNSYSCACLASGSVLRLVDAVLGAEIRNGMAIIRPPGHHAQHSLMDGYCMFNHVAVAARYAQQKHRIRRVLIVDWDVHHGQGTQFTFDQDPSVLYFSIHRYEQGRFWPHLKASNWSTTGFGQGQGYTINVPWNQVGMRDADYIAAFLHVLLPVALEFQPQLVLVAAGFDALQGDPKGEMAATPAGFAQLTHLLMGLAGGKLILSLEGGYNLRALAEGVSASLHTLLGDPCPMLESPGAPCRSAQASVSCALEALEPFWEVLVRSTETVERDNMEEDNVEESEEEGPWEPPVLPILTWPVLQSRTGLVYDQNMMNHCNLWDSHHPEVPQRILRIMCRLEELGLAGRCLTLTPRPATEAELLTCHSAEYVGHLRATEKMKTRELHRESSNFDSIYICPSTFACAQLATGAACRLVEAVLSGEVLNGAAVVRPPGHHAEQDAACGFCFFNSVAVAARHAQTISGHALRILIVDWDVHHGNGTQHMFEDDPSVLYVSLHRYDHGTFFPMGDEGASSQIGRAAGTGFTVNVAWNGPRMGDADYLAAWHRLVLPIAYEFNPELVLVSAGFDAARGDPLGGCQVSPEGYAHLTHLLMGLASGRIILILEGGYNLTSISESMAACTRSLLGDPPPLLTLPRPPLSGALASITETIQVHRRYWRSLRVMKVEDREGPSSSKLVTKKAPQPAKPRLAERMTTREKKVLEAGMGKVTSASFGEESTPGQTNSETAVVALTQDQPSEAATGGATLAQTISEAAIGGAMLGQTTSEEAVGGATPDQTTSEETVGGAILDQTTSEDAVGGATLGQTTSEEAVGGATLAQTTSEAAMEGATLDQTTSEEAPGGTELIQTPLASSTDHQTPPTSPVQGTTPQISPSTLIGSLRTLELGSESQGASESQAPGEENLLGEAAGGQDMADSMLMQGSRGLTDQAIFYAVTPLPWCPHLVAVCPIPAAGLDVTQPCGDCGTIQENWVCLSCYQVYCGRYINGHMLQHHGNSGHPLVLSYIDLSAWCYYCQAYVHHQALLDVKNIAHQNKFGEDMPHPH

Histone deacetylase = assay: Inhibition of HDAC in human HeLa nuclear extract using Boc-Lys-(Ac)-AMC as substrate preincubated for 15 mins followed by substrate addition measured after 60 mins by fluorescence assay; type: protein assay
HepG2 [2] = assay: Potency index, ratio of vorinostat GI50 to compound GI50 for human HepG2 cells; type: functional
Histone deacetylase 1 = Histone deacetylase 1 (Homo sapiens, UniProt Q13547); assay: Inhibition of full length recombinant human C-terminal FLAG/His-tagged HDAC1 expressed in baculovirus infected sf9 cells using Boc-Lys-(Ac)-AMC as substrate preincubated for 15 mins followed by substrate addition measured after 60 mins by fluorescence assay
Sequence of Histone deacetylase 1 (Q13547 whole entry, the tested form may be a part): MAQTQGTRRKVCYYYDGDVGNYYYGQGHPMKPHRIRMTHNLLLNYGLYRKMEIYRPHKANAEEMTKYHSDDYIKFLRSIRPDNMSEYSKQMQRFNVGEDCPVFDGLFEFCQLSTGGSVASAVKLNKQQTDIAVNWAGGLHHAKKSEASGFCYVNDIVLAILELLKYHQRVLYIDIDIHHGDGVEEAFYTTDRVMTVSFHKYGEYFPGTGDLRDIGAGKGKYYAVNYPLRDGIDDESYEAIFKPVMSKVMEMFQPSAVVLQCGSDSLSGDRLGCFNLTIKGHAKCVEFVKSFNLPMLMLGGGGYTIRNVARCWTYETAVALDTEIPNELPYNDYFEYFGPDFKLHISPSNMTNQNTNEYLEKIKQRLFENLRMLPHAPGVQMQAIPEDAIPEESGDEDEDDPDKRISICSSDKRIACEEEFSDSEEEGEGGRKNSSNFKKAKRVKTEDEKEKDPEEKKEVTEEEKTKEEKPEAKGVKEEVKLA

[3] = biological target: Histone deacetylase 3/Nuclear receptor corepressor 2 (HDAC3/NCoR2) (Homo sapiens, UniProt O15379); assay: as §1, with “C-terminal His-tagged HDAC3/N-terminal” for “N-terminal”, “NCOR2 (395 to 489 residues)” for “HDAC6”
Sequence of Histone deacetylase 3/Nuclear receptor corepressor 2 (HDAC3/NCoR2) (O15379 whole entry, the tested form may be a part): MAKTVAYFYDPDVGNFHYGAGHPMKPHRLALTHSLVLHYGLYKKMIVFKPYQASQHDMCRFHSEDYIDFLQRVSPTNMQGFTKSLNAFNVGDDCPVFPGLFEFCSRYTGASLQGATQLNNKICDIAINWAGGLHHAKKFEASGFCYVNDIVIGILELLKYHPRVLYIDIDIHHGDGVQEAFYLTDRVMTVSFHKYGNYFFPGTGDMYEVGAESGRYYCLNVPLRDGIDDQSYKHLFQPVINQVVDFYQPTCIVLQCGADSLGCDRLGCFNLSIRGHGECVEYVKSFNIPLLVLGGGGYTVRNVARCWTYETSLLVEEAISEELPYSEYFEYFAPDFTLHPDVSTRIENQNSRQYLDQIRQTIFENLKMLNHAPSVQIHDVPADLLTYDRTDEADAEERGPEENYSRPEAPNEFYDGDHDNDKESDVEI
Sequence of Histone deacetylase 3/Nuclear receptor corepressor 2 (HDAC3/NCoR2) (Q9Y618 whole entry, further chain, the tested form may be a part): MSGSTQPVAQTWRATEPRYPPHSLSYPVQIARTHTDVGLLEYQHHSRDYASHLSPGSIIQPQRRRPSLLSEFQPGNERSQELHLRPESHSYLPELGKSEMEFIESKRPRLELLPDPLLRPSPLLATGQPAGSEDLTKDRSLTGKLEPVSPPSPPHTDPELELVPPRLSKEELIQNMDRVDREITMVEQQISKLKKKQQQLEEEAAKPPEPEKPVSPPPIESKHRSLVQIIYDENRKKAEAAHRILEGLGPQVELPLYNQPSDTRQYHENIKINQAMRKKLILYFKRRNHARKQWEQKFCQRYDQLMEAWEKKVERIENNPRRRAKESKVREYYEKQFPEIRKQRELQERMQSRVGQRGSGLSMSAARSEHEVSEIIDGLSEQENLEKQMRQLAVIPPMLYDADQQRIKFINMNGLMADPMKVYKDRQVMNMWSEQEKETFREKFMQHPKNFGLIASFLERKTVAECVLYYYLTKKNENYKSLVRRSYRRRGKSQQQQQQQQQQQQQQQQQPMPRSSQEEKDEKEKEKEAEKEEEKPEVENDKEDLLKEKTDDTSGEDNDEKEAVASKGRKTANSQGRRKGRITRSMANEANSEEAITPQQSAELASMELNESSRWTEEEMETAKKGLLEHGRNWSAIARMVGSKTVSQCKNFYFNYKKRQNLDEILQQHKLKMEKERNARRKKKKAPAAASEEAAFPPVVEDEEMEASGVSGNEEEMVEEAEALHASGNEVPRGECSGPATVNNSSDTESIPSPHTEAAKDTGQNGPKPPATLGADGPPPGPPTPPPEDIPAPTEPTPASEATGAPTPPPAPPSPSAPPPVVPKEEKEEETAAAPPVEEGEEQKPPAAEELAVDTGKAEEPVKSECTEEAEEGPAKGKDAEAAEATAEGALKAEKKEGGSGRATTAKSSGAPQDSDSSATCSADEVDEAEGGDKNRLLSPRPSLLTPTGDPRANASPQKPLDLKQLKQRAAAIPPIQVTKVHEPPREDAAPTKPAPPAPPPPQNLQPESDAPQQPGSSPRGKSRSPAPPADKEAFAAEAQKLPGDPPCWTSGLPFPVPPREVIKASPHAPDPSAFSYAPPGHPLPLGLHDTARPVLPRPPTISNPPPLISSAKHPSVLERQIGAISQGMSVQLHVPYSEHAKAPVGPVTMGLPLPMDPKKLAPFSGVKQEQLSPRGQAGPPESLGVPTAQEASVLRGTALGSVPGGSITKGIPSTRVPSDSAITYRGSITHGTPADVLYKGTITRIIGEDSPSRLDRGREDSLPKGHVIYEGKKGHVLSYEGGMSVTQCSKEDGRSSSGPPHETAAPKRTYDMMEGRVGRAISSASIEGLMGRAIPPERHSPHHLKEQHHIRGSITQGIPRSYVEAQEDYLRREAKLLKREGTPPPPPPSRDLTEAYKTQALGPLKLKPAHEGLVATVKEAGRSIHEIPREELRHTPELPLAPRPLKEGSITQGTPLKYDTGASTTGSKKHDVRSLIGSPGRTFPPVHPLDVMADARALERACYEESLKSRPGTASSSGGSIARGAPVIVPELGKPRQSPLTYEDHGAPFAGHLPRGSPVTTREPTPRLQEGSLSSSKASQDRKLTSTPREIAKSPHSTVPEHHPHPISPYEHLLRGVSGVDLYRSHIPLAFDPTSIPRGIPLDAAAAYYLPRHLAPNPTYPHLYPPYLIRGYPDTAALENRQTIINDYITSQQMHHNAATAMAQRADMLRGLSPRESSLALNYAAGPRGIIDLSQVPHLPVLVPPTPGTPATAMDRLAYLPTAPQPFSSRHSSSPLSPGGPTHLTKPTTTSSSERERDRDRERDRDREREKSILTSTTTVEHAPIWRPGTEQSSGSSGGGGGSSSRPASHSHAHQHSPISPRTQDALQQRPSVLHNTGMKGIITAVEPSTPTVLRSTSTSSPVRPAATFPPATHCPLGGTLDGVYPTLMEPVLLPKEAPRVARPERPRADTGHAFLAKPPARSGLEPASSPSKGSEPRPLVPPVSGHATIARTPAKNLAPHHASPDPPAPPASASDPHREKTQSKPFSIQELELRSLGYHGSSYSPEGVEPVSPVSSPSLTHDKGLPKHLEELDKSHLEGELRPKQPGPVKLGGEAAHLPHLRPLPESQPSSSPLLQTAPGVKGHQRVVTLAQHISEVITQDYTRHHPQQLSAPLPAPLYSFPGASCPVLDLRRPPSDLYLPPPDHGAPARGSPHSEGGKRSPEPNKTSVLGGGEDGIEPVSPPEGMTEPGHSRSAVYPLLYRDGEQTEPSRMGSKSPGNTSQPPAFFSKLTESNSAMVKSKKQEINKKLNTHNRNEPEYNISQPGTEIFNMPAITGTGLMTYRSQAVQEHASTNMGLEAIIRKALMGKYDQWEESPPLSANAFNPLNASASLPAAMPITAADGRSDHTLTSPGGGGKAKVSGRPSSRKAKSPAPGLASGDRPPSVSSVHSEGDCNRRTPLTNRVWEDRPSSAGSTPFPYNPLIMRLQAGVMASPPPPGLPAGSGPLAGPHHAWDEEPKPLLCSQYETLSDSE

Histone deacetylase 2 = Histone deacetylase 2 (Homo sapiens, UniProt Q92769); assay: Inhibition of full length recombinant human C-terminal His-tagged HDAC2 expressed in baculovirus infected sf9 cells using Boc-Lys-(Ac)-AMC as substrate preincubated for 15 mins followed by substrate addition measured after 60 mins by fluorescence assay
Sequence of Histone deacetylase 2 (Q92769 whole entry): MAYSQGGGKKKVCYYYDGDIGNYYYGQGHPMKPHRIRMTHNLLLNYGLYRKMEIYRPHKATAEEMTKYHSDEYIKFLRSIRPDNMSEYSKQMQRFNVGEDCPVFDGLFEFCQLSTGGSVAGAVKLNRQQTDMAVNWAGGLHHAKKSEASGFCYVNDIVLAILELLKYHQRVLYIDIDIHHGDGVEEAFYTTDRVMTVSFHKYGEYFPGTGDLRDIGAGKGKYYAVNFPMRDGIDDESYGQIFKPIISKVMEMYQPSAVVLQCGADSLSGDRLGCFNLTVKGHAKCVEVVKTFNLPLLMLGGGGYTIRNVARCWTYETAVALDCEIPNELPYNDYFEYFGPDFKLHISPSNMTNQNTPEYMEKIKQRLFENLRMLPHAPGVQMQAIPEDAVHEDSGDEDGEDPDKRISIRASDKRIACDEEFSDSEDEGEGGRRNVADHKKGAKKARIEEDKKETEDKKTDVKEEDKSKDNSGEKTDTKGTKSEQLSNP

HepG2 [4] = assay: Antiproliferative activity against human HepG2 cells after 96 hrs by MTT assay; type: functional; conditions: Homo sapiens, HepG2, 96 h
Method in brief: (§2)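 Cells from Shanghai Cell Bank; A549 grown in high-glucose DMEM and HepG2 in MEM, both with 10% FBS plus penicillin/streptomycin, at 37°C in 5% CO₂. Seeded at 1.5-3.5×10⁴ cells/well for 24 h, then given graded compound concentrations for 96 h. MTT solution (2 mg/mL) added for 4 h, formazan dissolved in DMSO, A570 read. Growth expressed as treated/untreated cell number ratio.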

A549 = assay: Antiproliferative activity against human A549 cells after 96 hrs by MTT assay; type: functional; conditions: Homo sapiens, A549, 96 h; method in brief: as §2
Histone deacetylase 8 = biological target: T2, Histone deacetylase 8 (Homo sapiens, UniProt Q9BY41); assay: Inhibition of full length recombinant human C-terminal His-tagged HDAC8 expressed in baculovirus infected sf9 cells using Boc-Lys-(TFA)-AMC as substrate preincubated for 15 mins followed by substrate addition measured after 60 mins by fluorescence assay
T2 sequence (Q9BY41 whole entry): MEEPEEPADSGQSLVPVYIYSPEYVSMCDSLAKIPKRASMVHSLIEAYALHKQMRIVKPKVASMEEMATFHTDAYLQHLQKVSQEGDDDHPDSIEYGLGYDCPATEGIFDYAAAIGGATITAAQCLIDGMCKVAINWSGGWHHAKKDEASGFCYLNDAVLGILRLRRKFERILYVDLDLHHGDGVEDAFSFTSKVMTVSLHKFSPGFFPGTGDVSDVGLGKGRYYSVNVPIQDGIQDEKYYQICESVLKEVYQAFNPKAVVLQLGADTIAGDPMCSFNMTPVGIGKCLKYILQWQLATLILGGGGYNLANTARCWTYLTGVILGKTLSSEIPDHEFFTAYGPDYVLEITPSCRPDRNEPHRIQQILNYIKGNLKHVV

With `Cc1cc(-c2ccc(F)cc2)n(Cc2ccc(C(=O)NO)cc2)n1` as the compound, how does the IC50 [1] read?
The IC50 was 20 nM.

And the IC50 (Histone deacetylase)?
Its IC50 is 1439 nM.

And the RatioGI50 (HepG2 [2])?
Its RatioGI50 is 6.

And the IC50 (Histone deacetylase 1)?
Its IC50 is 2020 nM.

And the IC50 [3]?
The IC50 was 1200 nM.

And the IC50 (Histone deacetylase 2)?
The IC50 was 1970 nM.

And the GI50 (HepG2 [4])?
Its GI50 is 3630 nM.

And the GI50 (A549)?
The GI50 was 33000 nM.

And the IC50 (Histone deacetylase 8)?
Its IC50 is over 5000 nM.
